Assay results taken from ChEMBL document CHEMBL4689842, “EUbOPEN Chemogenomics Library wave 1” (2021).

System: HEK-293T
Assay: Multiplex assay against HEK293T;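 as to Population Tubulin-Different-Phenotype (%): share of the cells with healthy nuclei that show this phenotype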
Format: toxicity, cell-based
Details: human
Method in brief: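 Cells stained live at seeding with Hoechst33342, BioTracker Green Microtubule Cytoskeleton Dye, MitoTracker Red and Annexin V Alexa Fluor 680 were imaged on a CQ1 microscope at 37°C and 5% CO2 after compound addition. Their classification by CellPathfinder machine-learning gating ran from Hoechst high-intensity objects versus normal cells, to healthy, pyknosed or fragmented nuclei among normal cells, to mitotic or apoptotic among pyknosed cells. Tubulin, mitochondrial-mass and membrane-permeability phenotypes are per cents of healthy-nucleus cells.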

[1] = 12 h, 1 µM, compound concentration 1 uM, replicate 1
[2] = 12 h, 1 µM, compound concentration 1 uM, replicate 2
[3] = 12 h, 10 µM, compound concentration 10 uM, replicate 1
[4] = 12 h, 10 µM, compound concentration 10 uM, replicate 2
[5] = 24 h, 1 µM, compound concentration 1 uM, replicate 1
[6] = 24 h, 1 µM, compound concentration 1 uM, replicate 2
[7] = 24 h, 10 µM, compound concentration 10 uM, replicate 1
[8] = 24 h, 10 µM, compound concentration 10 uM, replicate 2

C=CC(=O)Nc1cccc(Oc2nc(Nc3ccc(N4CCN(C)CC4)cc3OC)ncc2Cl)c1
Population Apoptotic (%) [1]: 22%
Population Fragmented Nuclei (%) [1]: 21%
Population Healthy Nuclei (%) [1]: 27%
Population Hoechst High Intensity Objects (%) [1]: 18%
Population Membrane Permeable-Phenotype (%) [1]: 13%
Population Mitochondria Different-Phenotype (%) [1]: 25%
Population Mitotic Cells (%) [1]: 77%
Population Normal (%) [1]: 81%
Population Pyknosed Nuclei (%) [1]: 50%
Population Tubulin-Different-Phenotype (%) [1]: 77%
Total Cell Count [1]: 425
Population Apoptotic (%) [2]: 11%
Population Fragmented Nuclei (%) [2]: 4%
Population Healthy Nuclei (%) [2]: 70%
Population Hoechst High Intensity Objects (%) [2]: 7%
Population Membrane Permeable-Phenotype (%) [2]: 11%
Population Mitochondria Different-Phenotype (%) [2]: 54%
Population Mitotic Cells (%) [2]: 88%
Population Normal (%) [2]: 92%
Population Pyknosed Nuclei (%) [2]: 25%
Population Tubulin-Different-Phenotype (%) [2]: 98%
Total Cell Count [2]: 1025
Population Apoptotic (%) [3]: 16%
Population Fragmented Nuclei (%) [3]: 10%
Population Healthy Nuclei (%) [3]: 70%
Population Hoechst High Intensity Objects (%) [3]: 12%
Population Membrane Permeable-Phenotype (%) [3]: 3%
Population Mitochondria Different-Phenotype (%) [3]: 8%
Population Mitotic Cells (%) [3]: 83%
Population Normal (%) [3]: 87%
Population Pyknosed Nuclei (%) [3]: 18%
Population Tubulin-Different-Phenotype (%) [3]: 18%
Total Cell Count [3]: 722
Population Apoptotic (%) [4]: 8%
Population Fragmented Nuclei (%) [4]: 7%
Population Healthy Nuclei (%) [4]: 86%
Population Hoechst High Intensity Objects (%) [4]: 3%
Population Membrane Permeable-Phenotype (%) [4]: 4%
Population Mitochondria Different-Phenotype (%) [4]: 15%
Population Mitotic Cells (%) [4]: 91%
Population Normal (%) [4]: 96%
Population Pyknosed Nuclei (%) [4]: 6%
Population Tubulin-Different-Phenotype (%) [4]: 16%
Total Cell Count [4]: 1384
Population Apoptotic (%) [5]: 36%
Population Fragmented Nuclei (%) [5]: 23%
Population Healthy Nuclei (%) [5]: 33%
Population Hoechst High Intensity Objects (%) [5]: 16%
Population Membrane Permeable-Phenotype (%) [5]: 10%
Population Mitochondria Different-Phenotype (%) [5]: 49%
Population Mitotic Cells (%) [5]: 63%
Population Normal (%) [5]: 83%
Population Pyknosed Nuclei (%) [5]: 43%
Population Tubulin-Different-Phenotype (%) [5]: 78%
Total Cell Count [5]: 379
Population Apoptotic (%) [6]: 13%
Population Fragmented Nuclei (%) [6]: 8%
Population Healthy Nuclei (%) [6]: 76%
Population Hoechst High Intensity Objects (%) [6]: 7%
Population Mitochondria Different-Phenotype (%) [6]: 36%
Population Mitotic Cells (%) [6]: 86%
Population Normal (%) [6]: 92%
Population Pyknosed Nuclei (%) [6]: 14%
Population Tubulin-Different-Phenotype (%) [6]: 89%
Total Cell Count [6]: 1188
Population Apoptotic (%) [7]: 8%
Population Fragmented Nuclei (%) [7]: 11%
Population Healthy Nuclei (%) [7]: 79%
Population Hoechst High Intensity Objects (%) [7]: 8%
Population Membrane Permeable-Phenotype (%) [7]: 11%
Population Mitochondria Different-Phenotype (%) [7]: 5%
Population Mitotic Cells (%) [7]: 92%
Population Normal (%) [7]: 91%
Population Pyknosed Nuclei (%) [7]: 8%
Population Tubulin-Different-Phenotype (%) [7]: 23%
Total Cell Count [7]: 923
Population Apoptotic (%) [8]: 2%
Population Fragmented Nuclei (%) [8]: 18%
Population Healthy Nuclei (%) [8]: 78%
Population Hoechst High Intensity Objects (%) [8]: 2%
Population Membrane Permeable-Phenotype (%) [8]: 7%
Population Mitochondria Different-Phenotype (%) [8]: 2%
Population Mitotic Cells (%) [8]: 97%
Population Normal (%) [8]: 97%
Population Pyknosed Nuclei (%) [8]: 3%
Population Tubulin-Different-Phenotype (%) [8]: 12%
Total Cell Count [8]: 2281
